Measurements published in ChEMBL document CHEMBL4373725, “Structure Kinetics Relationships and Molecular Dynamics Show Crucial Role for Heterocycle Leaving Group in Irreversible Diacylglycerol Lipase Inhibitors” (J Med Chem, 2019).

Columns and labels:
[1] = molecular target: T1, Diacylglycerol lipase-alpha (Mus musculus, UniProt Q6WQJ1); test: Inhibition of mouse DAGL-alpha expressed in HEK293T cell membranes pre-incubated for 20 mins before PNP-butyrate substrate addition and measured after 30 mins by surrogate substrate assay; assay type: cell-based
T1 sequence (Q6WQJ1 whole entry): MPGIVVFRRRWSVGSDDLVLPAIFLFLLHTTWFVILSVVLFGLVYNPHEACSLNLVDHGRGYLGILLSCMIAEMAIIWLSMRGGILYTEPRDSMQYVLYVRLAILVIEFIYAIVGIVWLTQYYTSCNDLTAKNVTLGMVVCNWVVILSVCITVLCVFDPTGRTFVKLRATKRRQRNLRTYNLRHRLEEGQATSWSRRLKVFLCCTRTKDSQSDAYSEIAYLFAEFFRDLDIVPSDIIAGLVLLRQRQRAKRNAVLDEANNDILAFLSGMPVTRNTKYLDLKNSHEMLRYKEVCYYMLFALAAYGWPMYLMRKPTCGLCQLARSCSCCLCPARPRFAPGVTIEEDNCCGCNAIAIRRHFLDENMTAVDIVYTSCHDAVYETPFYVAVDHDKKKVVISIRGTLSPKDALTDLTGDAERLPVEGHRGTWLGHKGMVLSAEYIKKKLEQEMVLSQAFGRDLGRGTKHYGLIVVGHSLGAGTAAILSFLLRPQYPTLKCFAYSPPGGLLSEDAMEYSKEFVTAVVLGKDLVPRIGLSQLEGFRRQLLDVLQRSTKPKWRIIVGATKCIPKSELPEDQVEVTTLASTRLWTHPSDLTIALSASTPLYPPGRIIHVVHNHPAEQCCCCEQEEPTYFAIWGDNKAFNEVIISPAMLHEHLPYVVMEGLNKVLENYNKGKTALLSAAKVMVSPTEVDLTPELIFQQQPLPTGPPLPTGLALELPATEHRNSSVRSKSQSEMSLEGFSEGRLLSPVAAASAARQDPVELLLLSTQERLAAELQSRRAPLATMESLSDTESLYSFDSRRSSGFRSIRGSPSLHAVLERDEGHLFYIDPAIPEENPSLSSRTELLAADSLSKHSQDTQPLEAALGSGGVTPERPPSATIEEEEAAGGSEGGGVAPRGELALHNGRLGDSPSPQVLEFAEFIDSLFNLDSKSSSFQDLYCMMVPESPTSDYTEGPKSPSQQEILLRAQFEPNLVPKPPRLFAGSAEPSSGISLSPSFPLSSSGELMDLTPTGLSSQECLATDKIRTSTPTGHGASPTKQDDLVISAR
In short: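 mDAGL-α membrane fraction from transiently transfected HEK293T cells, at 0.05 μg/μL final, in 50 mM Hepes pH 7.2. Inhibitor in DMSO was preincubated 20 min, then PNP-butyrate was added (0.3 mM final; 5% DMSO final). After 30 min at 20 °C, OD was read at 420 nm. Background from 10 μM THL was subtracted and values normalized to DMSO control. Plates were kept if Z′ > 0.6. N = 2, n = 2.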

[2] = molecular target: T2, Diacylglycerol lipase-alpha (Mus musculus) (UniProt Q6WQJ1); test: Inhibition of mouse DAGL-alpha expressed in HEK293T cell membranes assessed as inactivation constant measured continuously from t=0 without pre-incubation by kinetic PNP-butyrate substrate assay
T2 sequence (whole entry): T1 sequence (Q6WQJ1 whole entry)

[3] = molecular target: T1, Diacylglycerol lipase-alpha; test: Inhibition of mouse DAGL-alpha expressed in HEK293T cell membranes assessed as inhibition constant without pre-incubation, measured continuously from t=0 with 600 uM PNP-butyrate by surrogate substrate assay
[4] = molecular target: T2, Diacylglycerol lipase-alpha (Mus musculus); test: Inhibition of mouse DAGL-alpha expressed in HEK293T cell membranes assessed as inactivation constant pre-incubated for 20 mins before PNP-butyrate substrate addition and measured after 30 mins by surrogate substrate assay; assay type: cell-based
[5] = Dissociation constant, pKa of the compound; assay type: physicochemical

SMILES | IC50 ([1]; read-out: pIC50 (converted)) | Kinact [2] | Ki [3] | IC50 ([1]; read-out: IC50) | Kinact [4] | pKa [5]
C#CCO[C@@H]1CC[C@H](Cc2ccccc2)N(C(=O)n2ncc(C(O)(c3ccc(F)cc3)c3ccc(F)cc3)n2)C1 | < 1 nM | 0.058 min⁻¹ | 0.27 nM | – | – | –
Cc1ccc(-c2cnc3nc(C(=O)CCCCCc4ccccc4)oc3c2)cc1 | 2.51 nM | – | 0.23 nM | – | – | –
O=C(N1CCCC[C@@H]1Cc1ccccc1)n1cnc(C(O)(c2ccc(F)cc2)c2ccc(F)cc2)n1 | – | – | 13800 nM | 3400 nM | 0.075 min⁻¹ | 10
O=C(N1CCCC[C@@H]1Cc1ccccc1)n1ccc(C(O)(c2ccc(F)cc2)c2ccc(F)cc2)n1 | – | – | 10800 nM | 210 nM | 0.08 min⁻¹ | 14.2
O=C(N1CCCC[C@@H]1Cc1ccccc1)n1cc(C(O)(c2ccc(F)cc2)c2ccc(F)cc2)nn1 | 3.8 nM | – | 339 nM | – | 0.32 min⁻¹ | 9.3
O=C(N1CCCCC1Cc1ccccc1)n1cc(-c2ccc(-c3ccccc3)cc2)nn1 (stereo unspecified) | < 1 nM | – | 0.35 nM | – | 0.08 min⁻¹ | –
O=C(N1CCCC[C@@H]1Cc1ccccc1)n1cnc(C(O)(c2ccc(F)cc2)c2ccc(F)cc2)c1 | > 31600 nM | – | – | – | – | 14.4
O=C(N1CCCC[C@@H]1Cc1ccccc1)n1ncc(C(O)(c2ccc(F)cc2)c2ccc(F)cc2)n1 | 3.02 nM | – | 10.4 nM | – | 0.22 min⁻¹ | 9.3
